Assay results: ChEMBL document CHEMBL1773068, “Drug to genome to drug: discovery of new antiplasmodial compounds” (J Med Chem, 2011)
Active and inactive are the calls of the source. The rule behind the calls is not given here.

Key:
Plasmodium falciparum [1] = assay: Antiplasmodial activity against chloroquine-susceptible Plasmodium falciparum GHA strain infected in human erythrocytes after 72 hrs by spectrophotometry; assay type: functional, organism-based
Procedure, shortened: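 P. falciparum cultured in human A+ erythrocytes in RPMI-1640 with 10% human serum, 37 °C, low oxygen (3% O2, 4% CO2, 93% N2). Infected red cell suspension (1% parasitemia, 2% hematocrit) incubated with compounds 72 h, then frozen. Growth read by Malstat method: NBT/PES added, 2 h in dark, absorbance at 655 nm. IC50 from duplicate determinations.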

MRC5 = assay: Cytotoxicity against human MRC5 SV2 cells after 72 hrs; assay type: cell-based; conditions: MRC5, 72 h
Procedure, shortened: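 MRC-5 SV2 human fetal lung fibroblasts grown in MEM with L-glutamine, NaHCO3 and 5% FCS at 37 °C, 5% CO2. 10^4 cells/well seeded onto prediluted compounds, 72 h at 37 °C. Viability by resazurin added for 24 h, fluorescence at ex 530/em 590 nm. IC50 from duplicate determinations.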

Plasmodium falciparum [2] = assay: Inhibition of Plasmodium falciparum GHA strain PDE assessed as inhibition of cGMP hydrolysis at 20 uM after 6 hrs by time resolved fluorescence resonance energy transfer-based assay
Procedure, shortened: (§1)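 Parasite lysate (2 μL, ~400 000 parasites) incubated with cGMP (150 nM) and inhibitor at 20 μM (4% DMSO final) for 6 h at 37 °C. Buffer: 50 mM Tris-HCl pH 7.4, 6 mM MgCl2, 1 mM MnCl2, 4 mM DTT. Residual cGMP measured by competitive HTRF (d2-labelled cGMP vs anti-cGMP cryptate), 665/620 nm ratio after 1 h at room temperature. Duplicates, each read twice.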

Plasmodium falciparum [3] = assay: Inhibition of Plasmodium falciparum GHA strain PDE assessed as inhibition of cAMP hydrolysis at 20 uM after 6 hrs by time resolved fluorescence resonance energy transfer-based assay
Procedure, shortened: as §1, with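 “cAMP” for “cGMP”, “anti-cAMP” for “anti-cGMP”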

Structure (SMILES) | IC50 (Plasmodium falciparum [1]; read-out: IC50) [µM] | IC50 (MRC5) [µM] | inhibition (Plasmodium falciparum [2]) | inhibition (Plasmodium falciparum [3]) | IC50 (Plasmodium falciparum [1]; read-out: pIC50 (converted)) [µM]
COc1ccc(N2CC(=O)N3[C@H](c4ccc5c(c4)OCO5)c4[nH]c5ccccc5c4C[C@@H]3C2=O)cc1 | > 64 | > 64 | – | – | –
O=C1N[C@@H](COCc2ccccc2)C(=O)N2[C@H](c3ccc4c(c3)OCO4)c3[nH]c4ccccc4c3C[C@H]12 | > 64 | > 64 | – | – | –
CC(C)(C)OC(=O)N1CCN(c2ccc(N3CC(=O)N4[C@H](c5ccc6c(c5)OCO6)c5[nH]c6ccccc6c5C[C@@H]4C3=O)cc2)CC1 | > 64 | > 64 | – | – | –
O=C1[C@H]2Cc3c([nH]c4ccccc34)[C@@H](c3ccc4c(c3)OCO4)N2C(=O)CN1[C@@H]1CCNC1 | 12 | > 64 | – | – | –
CCCCN1CC(=O)N2[C@H](c3ccc4c(c3)OCO4)c3[nH]c4ccccc4c3C[C@@H]2C1=O | > 64 | > 64 | – | – | –
CC(C)(C)OC(=O)CC[C@@H]1NC(=O)[C@H]2Cc3c([nH]c4ccccc34)[C@@H](c3ccc4c(c3)OCO4)N2C1=O | 60 | > 64 | – | – | –
O=C1[C@H]2Cc3c([nH]c4ccccc34)[C@@H](c3ccc4c(c3)OCO4)N2C(=O)CN1CCCn1ccnc1 | 9 | > 64 | – | – | –
O=C1[C@H]2Cc3c([nH]c4ccccc34)[C@@H](c3ccc4c(c3)OCO4)N2C(=O)CN1CCc1ccc(O)cc1 | 16 | > 64 | – | – | –
O=C1[C@H]2Cc3c([nH]c4ccccc34)[C@@H](c3ccc4c(c3)OCO4)N2C(=O)CN1C1CCN(Cc2ccccc2)CC1 | 1 | 7 | 60% | Active | –
CC(C)(C)OC(=O)N1CCN(Cc2cccc(N3CC(=O)N4[C@H](c5ccc6c(c5)OCO6)c5[nH]c6ccccc6c5C[C@@H]4C3=O)c2)CC1 | 23 | > 64 | – | – | –
O=C1[C@H]2Cc3c([nH]c4ccccc34)[C@@H](c3ccc4c(c3)OCO4)N2C(=O)CN1c1ccc(Cl)cc1 | 60 | > 64 | – | – | –
O=C1[C@H]2Cc3c([nH]c4ccccc34)[C@@H](c3ccc4c(c3)OCO4)N2C(=O)CN1[C@H]1CCN(Cc2ccccc2)C1 | 10 | > 64 | – | – | –
Cc1cccc(N2CC(=O)N3[C@H](c4ccc5c(c4)OCO5)c4[nH]c5ccccc5c4C[C@@H]3C2=O)c1 | > 64 | > 64 | – | – | –
CN(CCCN1CC(=O)N2[C@H](c3ccc4c(c3)OCO4)c3[nH]c4ccccc4c3C[C@@H]2C1=O)Cc1ccccc1 | 8 | 8 | – | – | –
O=C1[C@H]2Cc3c([nH]c4cc(F)ccc34)[C@@H](c3ccc4c(c3)OCO4)N2C(=O)CN1[C@@H]1CCN(Cc2ccccc2)C1 (mixture of isomers) | 1.26 | 16 | – | – | –
CCCOc1ccccc1-c1nc2[nH]nnc2c(=O)[nH]1 [ZAPRINAST] | 35 | – | Active | Active | –
OCCN(CCO)c1nc(N2CCCCC2)c2nc(N(CCO)CCO)nc(N3CCCCC3)c2n1 [DIPYRIDAMOLE] | 64 | – | Active | Active | –
O=C1[C@H]2Cc3c([nH]c4ncccc34)[C@@H](c3ccc4c(c3)OCO4)N2C(=O)CN1[C@@H]1CCN(Cc2ccccc2)C1 | 0.97 | 22 | – | – | –
O=C1[C@H]2Cc3c([nH]c4ccccc34)[C@@H](c3ccc4c(c3)OCO4)N2C(=O)CN1c1cccs1 | > 64 | > 64 | – | – | –
CN1CC(=O)N2[C@H](c3ccc4c(c3)OCO4)c3[nH]c4ccccc4c3C[C@@H]2C1=O [TADALAFIL] | > 64 | > 64 | – | – | –
CN(CCN1CC(=O)N2[C@H](c3ccc4c(c3)OCO4)c3[nH]c4ccccc4c3C[C@@H]2C1=O)Cc1ccccc1 | 7 | > 64 | – | – | –
O=C1[C@H]2Cc3c([nH]c4ccccc34)[C@@H](c3ccc4c(c3)OCO4)N2C(=O)CN1c1cccc(CN2CCNCC2)c1 | 10 | 8 | – | – | –

Structure (SMILES) | IC50 (Plasmodium falciparum [1]; read-out: IC50) [µM] | IC50 (MRC5) [µM] | inhibition (Plasmodium falciparum [2]) | inhibition (Plasmodium falciparum [3]) | IC50 (Plasmodium falciparum [1]; read-out: pIC50 (converted)) [µM]
O=C1[C@H]2Cc3c([nH]c4ccccc34)[C@@H](c3ccc4c(c3)OCO4)N2C(=O)CN1c1cccnc1 | 22 | > 64 | – | – | –
NN1CC(=O)N2[C@H](c3ccc4c(c3)OCO4)c3[nH]c4ccccc4c3C[C@@H]2C1=O | > 64 | > 64 | – | – | –
O=C1[C@H]2Cc3c([nH]c4ccccc34)[C@@H](c3ccc4c(c3)OCO4)N2C(=O)CN1Cc1ccc(N2CCOCC2)cc1 | 9 | > 64 | – | – | –
O=C1[C@H]2Cc3c([nH]c4ccccc34)[C@H](c3ccc4c(c3)OCO4)N2C(=O)CN1[C@@H]1CCN(Cc2ccccc2)C1 | 50 | > 64 | – | – | –
O=C1[C@H]2Cc3c([nH]c4ccccc34)[C@@H](c3ccc4c(c3)OCO4)N2C(=O)CN1c1ccc(C(F)(F)F)cc1 | > 64 | > 64 | – | – | –
O=C1[C@H]2Cc3c([nH]c4ccccc34)[C@@H](c3ccc4c(c3)OCO4)N2C(=O)CN1CCN1CCOCC1 | 22 | > 64 | – | – | –
O=C1[C@H]2Cc3c([nH]c4ccccc34)[C@@H](c3ccc4c(c3)OCO4)N2C(=O)CN1c1ccccc1 | > 64 | > 64 | – | – | –
Cn1c2c(c3ccccc31)C[C@@H]1C(=O)N([C@@H]3CCN(Cc4ccccc4)C3)CC(=O)N1[C@@H]2c1ccc2c(c1)OCO2 | 9 | > 64 | – | – | –
O=C1NCC(=O)N2[C@H](c3ccc4c(c3)OCO4)c3[nH]c4ccccc4c3C[C@H]12 [NORTADALAFIL] | > 64 | > 64 | – | – | –
O=C1[C@H]2Cc3c([nH]c4ccccc34)[C@@H](c3ccc4c(c3)OCO4)N2C(=O)CN1c1cncnc1 | 56 | > 64 | – | – | –
O=C1[C@H]2Cc3c([nH]c4ccccc34)[C@@H](c3ccc4c(c3)OCO4)N2C(=O)CN1c1cccc(Cl)c1 | > 64 | > 64 | – | – | –
CCCCc1ccc(N2CC(=O)N3[C@H](c4ccc5c(c4)OCO5)c4[nH]c5ccccc5c4C[C@@H]3C2=O)cc1 | > 64 | > 64 | – | – | –
O=C1[C@H]2Cc3c([nH]c4ccc(F)cc34)[C@@H](c3ccc4c(c3)OCO4)N2C(=O)CN1[C@@H]1CCN(Cc2ccccc2)C1 (mixture of isomers) | 1.7 | 17.8 | – | – | –
O=C1[C@H]2Cc3c([nH]c4ccc(Br)cc34)[C@@H](c3ccc4c(c3)OCO4)N2C(=O)CN1[C@@H]1CCN(Cc2ccccc2)C1 (mixture of isomers) | 7 | 10 | – | – | –
NCCCC[C@H]1NC(=O)[C@H]2Cc3c([nH]c4ccccc34)[C@@H](c3ccc4c(c3)OCO4)N2C1=O | 4 | > 64 | – | – | –
O=C1[C@H]2Cc3c([nH]c4ccccc34)[C@@H](c3ccc4c(c3)OCO4)N2C(=O)CN1c1ccc(CN2CCOCC2)cc1 | 19 | > 64 | – | – | –
O=C1N[C@@H](Cc2c[nH]c3ccccc23)C(=O)N2[C@H](c3ccc4c(c3)OCO4)c3[nH]c4ccccc4c3C[C@H]12 | 25 | 35 | – | – | –
O=C1[C@H]2Cc3c([nH]c4ccccc34)[C@@H](c3ccc4c(c3)OCO4)N2C(=O)CN1c1ccc(N2CCNCC2)cc1 | 7 | 8 | – | – | –
O=C1[C@H]2Cc3c([nH]c4ccccc34)[C@@H](c3ccc4c(c3)OCO4)N2C(=O)CN1c1ccsc1 | > 64 | > 64 | – | – | –
O=C1[C@H]2Cc3c([nH]c4ccccc34)[C@@H](c3ccc4c(c3)OCO4)N2C(=O)CN1[C@@H]1CCN(Cc2ccccc2)C1 | 0.5 | 10 | 60% | Active | 0.501
O=C1[C@H]2Cc3c([nH]c4ccccc34)[C@@H](c3ccc4c(c3)OCO4)N2C(=O)CN1C1CCNCC1 | 32 | > 64 | – | – | –
Cn1ccnc1CN1CCC(N2CC(=O)N3[C@H](c4ccc5c(c4)OCO5)c4[nH]c5ccccc5c4C[C@@H]3C2=O)CC1 | 4 | 62 | – | – | –
